Here are results for one molecule from BindingDB's records for doi:10.1021/acs.jmedchem.9b01336 (University of Naples Federico II, 2020).

Assay [1] can be described thus: Inhibition of RET isoform 9 C634Y mutant (unknown origin) expressed in mouse NIH/3T3 cells assessed as reduction in cell proliferation supplemented with fresh medium containing compound for every 2 to 3 days measured at 2 days interval during compound dosing.
Assay [2] concerns the target T1, Proto-oncogene tyrosine-protein kinase receptor Ret (Homo sapiens, UniProt P07949). The experiment in a line: Inhibition of CCDC6/RET in human LC2/ad cells assessed as reduction in cell proliferation supplemented with fresh medium containing compound for every 2 to 3 days and measured during compound dosing.
Target sequence in this assay (P07949 whole entry, looked up, canonical isoform): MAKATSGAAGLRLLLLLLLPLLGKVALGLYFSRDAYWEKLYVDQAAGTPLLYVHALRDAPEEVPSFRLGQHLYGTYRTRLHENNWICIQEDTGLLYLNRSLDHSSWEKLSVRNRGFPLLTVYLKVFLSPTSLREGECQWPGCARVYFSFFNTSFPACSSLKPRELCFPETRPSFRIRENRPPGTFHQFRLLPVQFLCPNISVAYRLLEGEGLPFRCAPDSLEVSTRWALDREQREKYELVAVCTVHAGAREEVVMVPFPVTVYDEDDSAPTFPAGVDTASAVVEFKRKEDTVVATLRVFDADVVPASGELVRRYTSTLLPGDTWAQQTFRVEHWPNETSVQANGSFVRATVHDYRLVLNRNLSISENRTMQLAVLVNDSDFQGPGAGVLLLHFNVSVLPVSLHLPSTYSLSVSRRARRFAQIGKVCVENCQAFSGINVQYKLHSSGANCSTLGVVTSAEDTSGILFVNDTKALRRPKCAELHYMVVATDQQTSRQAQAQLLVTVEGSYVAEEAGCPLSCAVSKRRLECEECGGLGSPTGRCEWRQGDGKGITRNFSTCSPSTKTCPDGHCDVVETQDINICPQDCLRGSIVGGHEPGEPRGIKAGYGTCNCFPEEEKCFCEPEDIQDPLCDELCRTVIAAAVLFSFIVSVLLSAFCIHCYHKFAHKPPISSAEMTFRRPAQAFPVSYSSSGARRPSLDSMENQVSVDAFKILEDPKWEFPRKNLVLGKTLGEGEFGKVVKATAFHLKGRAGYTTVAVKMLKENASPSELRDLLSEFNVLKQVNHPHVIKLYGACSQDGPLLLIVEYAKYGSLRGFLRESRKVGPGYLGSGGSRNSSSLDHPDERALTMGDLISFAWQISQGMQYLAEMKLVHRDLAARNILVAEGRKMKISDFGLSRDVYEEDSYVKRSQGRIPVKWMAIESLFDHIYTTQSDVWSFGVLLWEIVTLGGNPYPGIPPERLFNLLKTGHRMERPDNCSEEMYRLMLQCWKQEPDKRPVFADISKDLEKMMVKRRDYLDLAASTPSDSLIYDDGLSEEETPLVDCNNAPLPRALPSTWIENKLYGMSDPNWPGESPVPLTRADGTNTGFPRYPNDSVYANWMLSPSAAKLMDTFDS
Assay [3] is described as follows: Inhibition of RET isoform 15 C634R mutant (unknown origin) expressed in mouse BAF3 cells assessed as reduction in cell proliferation supplemented with fresh medium containing compound for every 2 to 3 days and measured daily.
Assay [4] has as its target T1, Proto-oncogene tyrosine-protein kinase receptor Ret. The assay can be described thus: Inhibition of RET isoform 9 C634W mutant in human TT cells assessed as reduction in cell proliferation supplemented with fresh medium containing compound for every 2 to 3 days and measured during compound dosing. Put shortly: (§1)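 TT (200000/well) or MZ-CRC-1 (100000/well) seeded in 10% FCS; drug or vehicle from next day, refreshed every 2–3 days; counted every 2–3 days; IC50 by curve fitting of last-day growth.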
Target sequence in this assay (P07949 29-1114 C634W limits assumed): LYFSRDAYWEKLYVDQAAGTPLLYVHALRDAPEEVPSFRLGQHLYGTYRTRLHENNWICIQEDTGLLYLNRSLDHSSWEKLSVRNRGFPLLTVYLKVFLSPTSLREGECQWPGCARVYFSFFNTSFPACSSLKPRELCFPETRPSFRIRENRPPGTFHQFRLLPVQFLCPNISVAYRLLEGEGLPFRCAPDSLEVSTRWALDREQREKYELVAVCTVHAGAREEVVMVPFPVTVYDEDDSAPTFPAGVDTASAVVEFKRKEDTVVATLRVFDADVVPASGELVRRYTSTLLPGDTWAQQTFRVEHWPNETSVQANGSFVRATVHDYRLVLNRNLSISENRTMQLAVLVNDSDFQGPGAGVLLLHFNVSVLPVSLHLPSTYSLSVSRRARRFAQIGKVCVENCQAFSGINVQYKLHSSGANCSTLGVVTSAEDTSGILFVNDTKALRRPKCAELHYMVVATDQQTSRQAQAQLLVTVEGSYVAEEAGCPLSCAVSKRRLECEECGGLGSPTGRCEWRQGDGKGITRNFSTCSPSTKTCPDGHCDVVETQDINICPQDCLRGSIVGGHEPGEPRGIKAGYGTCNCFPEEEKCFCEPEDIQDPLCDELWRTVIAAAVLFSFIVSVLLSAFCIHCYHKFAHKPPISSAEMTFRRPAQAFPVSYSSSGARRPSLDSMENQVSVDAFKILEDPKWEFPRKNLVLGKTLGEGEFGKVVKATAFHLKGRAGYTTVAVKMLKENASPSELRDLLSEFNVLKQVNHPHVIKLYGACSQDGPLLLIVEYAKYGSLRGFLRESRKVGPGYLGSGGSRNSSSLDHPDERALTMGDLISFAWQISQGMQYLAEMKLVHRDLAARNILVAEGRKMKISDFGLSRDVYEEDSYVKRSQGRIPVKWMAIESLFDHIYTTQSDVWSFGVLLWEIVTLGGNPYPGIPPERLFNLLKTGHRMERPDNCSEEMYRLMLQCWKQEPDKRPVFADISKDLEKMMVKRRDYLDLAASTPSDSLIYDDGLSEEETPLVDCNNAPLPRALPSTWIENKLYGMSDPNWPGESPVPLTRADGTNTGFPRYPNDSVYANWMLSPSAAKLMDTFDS

A short description of assay [5]: Inhibition of RET isoform 15 M918T mutant (unknown origin) expressed in mouse BAF3 cells assessed as reduction in cell proliferation supplemented with fresh medium containing compound for every 2 to 3 days and measured daily.
The target in assay [6] is T1, Proto-oncogene tyrosine-protein kinase receptor Ret. The assay can be described thus: Inhibition of CCDC6/RET in human TPC1 cells assessed as reduction in cell proliferation supplemented with fresh medium containing compound for every 2 to 3 days and measured during compound dosing.
Target sequence in this assay (P07949 whole entry, looked up, canonical isoform): as the sequence (P07949 whole entry, looked up, canonical isoform) above
For assay [7] the target is unchanged. The assay can be described thus: Inhibition of RET isoform 9 M918T mutant in human MZ-CRC-1 cells assessed as reduction in cell proliferation supplemented with fresh medium containing compound for every 2 to 3 days and measured during compound dosing. Put shortly:
as §1
Target sequence in this assay (P07949 29-1114 M918T limits assumed): as the sequence (P07949 29-1114 C634W limits assumed) above, with W606C, M890T counted along it

With `CC(C)(C)c1cc(NC(=O)Cc2ccc(-n3cnc4cc(-c5ccc(S(C)(=O)=O)cc5)ccc43)cc2)no1`, the half-inhibitory concentration (IC50) in assay [1] was 4.2 nM; in assay [2], 0.67 nM; in assay [3], 1.7 nM; in assay [4], 0.67 nM; in assay [5] it was 1.6 nM; in assay [6], 0.67 nM. In assay [7], the half-maximal inhibitory concentration (IC50) stood at 0.67 nM.
